Measurements as given in ChEMBL document CHEMBL5223075, “Discovery of thienothiazolocarboxamide analogues as novel anti-tubercular agent” (Bioorg Med Chem, 2020).
Converted amounts (≈) assume the structure as drawn. The source made the active and inactive calls. No cut-off for these calls is given here.

Experiments:
[1] = tested on: Mycobacterium tuberculosis; test: Antitubercular activity against Mycobacterium tuberculosis H37Rv ATCC 27294 expressing the green fluorescence protein assessed as inhibition of bacterial growth by measuring GFP fluorescence incubated for 5 days by fluorescence based plate reader analysis; format: functional, organism-based; details: H37Rv ATCC 27294, 120 h
Summary of the method: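 H37Rv-GFP was grown 14 days in 7H9/OADC/Tween/glycerol/hygromycin, washed, and seeded at ~3×10^6 CFU/mL. Compounds were given as 10-point 2-fold series starting at 20 or 1 µM, in 1% DMSO final. Plates ran 5 days at 37°C, 5% CO2, with rifampicin 1 µg/mL as positive control. GFP fluorescence was read and IC50 taken from a 4-parameter sigmoid fit.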

[2] = Half-life in BALB/c mouse at 3 mg/kg, iv by LC-MS analysis; format: ADME, organism-based; details: in vivo
Summary of the method: (§1)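 Female BALB/c mice, 6-8 weeks old. Dosed i.v. at 2 or 3 mg/kg, or orally at 10 mg/kg. Vehicles varied by compound: DMSO/Captisol, DMSO/PEG400/SBE-b-CD, or DMSO/Cremophor EL/Captisol. Blood was held at 4°C within 1 h, then centrifuged at 3200 × g for 10 min at 4°C. Plasma was kept at 4°C, and compound levels were measured by LC-MS.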

[3] = Genotoxicity in Salmonella typhimurium TA100 by Ames mutagenicity test; format: toxicity; details: salmonella enterica subsp. enterica serovar typhimurium
[4] = Genotoxicity in Salmonella typhimurium TA100 in the presence of S9 fraction by Ames mutagenicity test; format: toxicity, subcellular; details: salmonella enterica subsp. enterica serovar typhimurium
[5] = Stability in mouse plasma measured after 2 hrs; format: ADME, cell-free; details: read-out: Stability
[6] = Clearance in BALB/c mouse at 3 mg/kg, iv by LC-MS analysis; format: ADME, organism-based; details: in vivo; summary of the method: as §1
[7] = Drug concentration in BALB/c mouse lung at 10 mg/kg, po by LC-MS analysis; format: ADME, organism-based; details: in vivo; summary of the method: as §1
Jurkat = test: Cytotoxicity against human Jurkat cells assessed as inhibition of cell growth; format: functional, cell-based
[8] = Metabolic stability in mouse liver microsome assessed as phase I mediated metabolite formation by measuring half-life; format: ADME; details: microsomes
[9] = Ratio of drug concentration in lung to plasma in BALB/c mouse at 10 mg/kg, po by LC-MS analysis; format: ADME, organism-based; summary of the method: as §1
[10] = tested on: Mycobacterium tuberculosis; test: Antitubercular activity against Mycobacterium tuberculosis H37Rv ATCC 27294 expressing the green fluorescence protein infected in mouse RAW264.7 cells assessed as inhibition of bacterial growth pre-infected with cell followed by compound addition and measured after 5 days by Hoechst 33342 staining based analysis; format: functional, organism-based; details: H37Rv ATCC 27294, RAW264.7, 120 h
Summary of the method: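 RAW 264.7 cells, passages 2-9, were infected with washed H37Rv-GFP at MOI 20 for 2 h at 37°C with shaking. Cells were washed and plated at 20,000/well over 2-fold compound dilutions for 5 days. Nuclei were stained with 5 µM Hoechst (final) and 3 fields/well imaged. Four parameters (cell count, bacterial area, area per infected cell, infected-cell ratio) were each fitted by 4-parameter sigmoid, and the IC50s averaged.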

[11] = tested on: Mycobacterium tuberculosis; test: Antibacterial activity against Mycobacterium tuberculosis H37Rv ATCC 27294 infected in BALB/c mouse assessed as decrease in number of CFU in lungs at 100 mg/kg, po administered five times a week for 28 days; format: functional; details: time 28 day
Summary of the method: (§2)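 Female BALB/c mice, 6-8 weeks old, were infected intranasally with ~300-600 CFU H37Rv, 5 mice per group. Oral gavage began at day 21, 5 days/week for 4 weeks. Lungs were taken a day after the last dose, homogenized in PBS, serially diluted and plated in duplicate on 7H11-OADC agar for 2-5 weeks at 37°C. Detection limit ~2.3 logs. Bonferroni test against vehicle-treated mice.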

[12] = Metabolic stability in mouse liver microsome assessed as phase II mediated metabolite formation by measuring half-life; format: ADME; details: microsomes
[13] = tested on: Mycobacterium tuberculosis; test: Antibacterial activity against Mycobacterium tuberculosis H37Rv ATCC 27294 infected in BALB/c mouse assessed as reduction in CFU in lungs at 50 mg/kg, po administered five times a week for 28 days; format: functional, organism-based; details: time 28.0 day; summary of the method: as §2
[14] = tested on: Mycobacterium tuberculosis; test: Antibacterial activity against Mycobacterium tuberculosis H37Rv ATCC 27294 infected in BALB/c mouse assessed as reduction in bacterial burden in lungs at 100 mg/kg, po administered five times a week for 28 days; format: functional; details: time 28 day; summary of the method: as §2
[15] = Protein binding in human plasma; format: ADME, cell-free; details: read-out: PPB (converted)
HepG2 = test: Cytotoxicity against human HepG2 cells assessed as inhibition of cell growth; format: functional, cell-based
[16] = tested on: Mycobacterium tuberculosis; test: Antibacterial activity against Mycobacterium tuberculosis H37Rv ATCC 27294 infected in BALB/c mouse assessed as reduction in CFU in lungs at 20 mg/kg, po administered five times a week for 28 days; format: functional, organism-based; details: time 28.0 day; summary of the method: as §2
[17] = Genotoxicity in Salmonella typhimurium TA98 by Ames mutagenicity test; format: toxicity; details: salmonella enterica subsp. enterica serovar typhimurium
[18] = Tmax in BALB/c mouse at 10 mg/kg, po by LC-MS analysis; format: ADME, organism-based; details: in vivo; summary of the method: as §1
[19] = Cytotoxicity against HEK293 cells assessed as inhibition of cell growth; format: toxicity, cell-based; details: human
[20] = Cmax in BALB/c mouse at 10 mg/kg, po by LC-MS analysis; format: ADME, organism-based; parameters: dose 10 mg/kg, route po; details: in vivo; summary of the method: as §1
[21] = Stability in human plasma measured after 2 hrs; format: ADME, cell-free; details: read-out: Stability
[22] = Genotoxicity in Salmonella typhimurium TA98 in the presence of S9 fraction by Ames mutagenicity test; format: toxicity, subcellular; details: salmonella enterica subsp. enterica serovar typhimurium
[23] = AUClast in BALB/c mouse at 10 mg/kg, po by LC-MS analysis; format: ADME, organism-based; parameters: dose 10 mg/kg, route po; details: in vivo; summary of the method: as §1
[24] = Volume of distribution at steady state in BALB/c mouse at 3 mg/kg, iv by LC-MS analysis; format: ADME, organism-based; details: in vivo, read-out: Vdss; summary of the method: as §1
A549 = test: Cytotoxicity against human A549 cells assessed as inhibition of cell growth; format: functional, cell-based
[25] = Metabolic stability in human liver microsome assessed as phase II mediated metabolite formation by measuring half-life; format: ADME; details: microsomes
[26] = Metabolic stability in human liver microsome assessed as phase I mediated metabolite formation by measuring half-life; format: ADME; details: microsomes
[27] = Oral bioavailability in BALB/c mouse at 10 mg/kg by LC-MS analysis; format: ADME, organism-based; details: in vivo; summary of the method: as §1
[28] = Drug concentration in BALB/c mouse plasma at 10 mg/kg, po by LC-MS analysis; format: ADME, organism-based; details: in vivo; summary of the method: as §1
[29] = Solubility of the compound at pH 7.4; format: physicochemical; details: buffer
[30] = Protein binding in mouse plasma; format: ADME, cell-free; details: read-out: PPB (converted)
[31] = Solubility of the compound at pH 2.1; format: physicochemical; details: buffer
[32] = Half-life in BALB/c mouse at 10 mg/kg, po by LC-MS analysis; format: ADME, organism-based; details: in vivo; summary of the method: as §1

## O=C(Nc1ccc(-c2ccc(F)cn2)cc1)c1cc2sc(NCCN3CCOCC3)nc2s1
[1]
  IC50: 0.76 µM
[2]
  half-life: 1.2 h
[3]
  Activity: Non-Toxic
[4]
  Activity: Non-Toxic
[5]
  remaining at 2 h: > 100%
[6]
  clearance: 14.9 mL/min/kg
[7]
  Ct: 16180 ng/mL
Jurkat
  IC50: > 50 µM
[8]
  t1/2: 0.758 h
[9]
  Kp: 4.8
[10]
  IC50: 0.19 µM
[11]
  Activity: 2.7 log10CFU
[12]
  t1/2: > 1 h
[13]
  Activity: Active
[14]
  log(activity): 4
[15]
  fraction unbound: 0.002
HepG2
  IC50: > 50 µM
[16]
  Activity: inactive
[17]
  Activity: Non-Toxic
[18]
  Tmax: 1 h
[19]
  IC50: > 50 µM
[20]
  Cmax: 2940 ng/mL
[21]
  remaining at 2 h: 98.2%
[22]
  Activity: Non-Toxic
[23]
  AUC(0-t): 10400 ng·h/mL
[24]
  Vd: 1.52 L/kg
A549
  IC50: > 50 µM
[25]
  t1/2: > 1 h
[26]
  t1/2: > 1 h
[27]
  bioavailability: 102%
[28]
  Cp: 3380 ng/mL
[29]
  solubility: 0.76 µg/mL (≈ 1.57 µM)
[30]
  fraction unbound: 0.002
[31]
  solubility: 43.6 µg/mL (≈ 90.2 µM)
[32]
  half-life: 2.3 h
